SMILES strings stand for the structures. The source made the active and inactive calls. No cut-off for these calls is given here.

This note sets out measurements from ChEMBL document CHEMBL1148016, “Synthesis of 1,3-diphenyl-2-propen-1-one derivatives and evaluation of their biological activities” (Bioorg Med Chem, 2007).

The subject of one assay is Microglia. Put plainly: Suppression of LPS-induced NO production in Sprague-Dawley rat microglia after 24 hrs. It is filed as functional, cell-based. The procedure, abridged: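 Primary microglia from postnatal day-1 Sprague–Dawley rat cortex, grown 10–14 days in MEM/10% FBS, detached by shaking and replated. Cells given LPS 1 µg/mL with compound (1, 5, 10, 20 µM) for 24 h at 37 °C. Supernatant nitrite measured by Griess reaction at 540 nm. Three independent experiments in triplicate.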

Assay [1] can be described thus: DPPH radical scavenging activity. It is filed as functional. The procedure, abridged:
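Compound mixed with 0.1 mM acetic acid buffer and warmed to 25 °C for 5 min, then 0.2 mM DPPH in ethanol added. Absorbance read at 517 nm after 30 min. Scavenging rate (%) = {1 − (A − C)/B} × 100, with sample, colour-contrast and blank absorbances. 50% scavenging concentration calculated from the scavenging rate.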
A general note: DPPH is a stable violet radical that fades when it is reduced.

In assay [2] the test system is Cortical neurone. Put plainly: Inhibition of glutamate-induced neurotoxicity in mouse cortical neurons assessed as cell death at 5 uM after 24 hrs relative to NMDA. It is filed as functional. The procedure, abridged:
(§1)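 Mixed cortical neuron/glia cultures from fetal day-15 mouse cortex, on poly-D-lysine/laminin. Cytosine arabinoside 10 uM from DIV 6. Cultures exposed in serum-free MEM to 60 µM glutamate plus compound for 24 h at 37 °C. Viability by WST-1 (1:10, 2 h, 37 °C), read at 450 nm with 650 nm reference and normalized to untreated wells. Three independent experiments in triplicate.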

The test system of assay [3] is Cortical neurone. The assay can be described thus: Inhibition of glutamate-induced neurotoxicity in mouse cortical neurons assessed as cell death at 10 uM after 24 hrs relative to NMDA. The format is functional. Put shortly: as §1

By IC50 is commonly meant the point on the concentration scale where inhibition reaches its midpoint. A high value points to lower potency. On to `COc1cc(/C=C/C(=O)c2ccc(OC)c(F)c2)ccc1O`, for which the result in the assay on Microglia was Active. In assay [1], this compound displayed an IC50 of 52.5 µM.

`COc1cc(/C=C/C(=O)c2cc(F)c(F)c(F)c2)ccc1O`: the result with Cortical neurone [2], in the assay with Microglia and in the assay with Cortical neurone [3] was Active. Half-maximal inhibition in assay [1] (IC50) required 53.2 µM.

The compound `COc1cc(/C=C/C=O)ccc1O` [CONIFERYL ALDEHYDE] showed an IC50 in assay [1] of 64.6 µM.

As for `COc1cc(/C=C/C(=O)c2ccc(C(F)(F)F)cc2)ccc1O`, the result in the assay on Microglia was Active. In addition, the midpoint of inhibition in assay [1], the IC50, lay at 43.8 µM.

Consider `COc1cc(/C=C/C(=O)c2c(O)c3ccccc3oc2=O)ccc1O`, for which the result in the assay with Cortical neurone [2], in the assay with Microglia and with Cortical neurone [3] was Active. This compound also registered an IC50 in assay [1] of 52.5 µM.

For `COc1cc(/C=C/C(=O)c2ccc3c(c2)OCO3)ccc1O`, the outcome in the assay with Cortical neurone [2], in the assay on Microglia and with Cortical neurone [3] was Active. The IC50 in assay [1] amounted to 46 µM.

For the compound `COc1cc(/C=C/C(=O)c2ccc([Si](C)(C)C)cc2)ccc1O`, the result in the assay with Microglia was Active. The IC50 in assay [1] is 52.8 µM.

For `COc1cc(/C=C/C(=O)c2c(O)c3ccccc3oc2=O)ccc1O[Si](C)(C)C(C)(C)C`, the result in the assay with Microglia was Active. The same compound displayed an IC50 in assay [1] of 45.5 µM.
